Laboratory results reported in ChEMBL document CHEMBL3102784, “Salicylanilide diethyl phosphates: synthesis, antimicrobial activity and cytotoxicity” (Bioorg Med Chem, 2014).
≈ marks a conversion by molar mass, not a printed value. Calls of active or inactive are those of the source. The rule behind the calls is not given here.

Tests used:
[1] = system: Staphylococcus epidermidis; experiment: Antibacterial activity against Staphylococcus epidermidis H 6966/08 after 48 hrs by broth microdilution method; type: functional; settings: H 6966/08, 48 h
How it was run: (§1)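 Broth microdilution in Mueller–Hinton broth, compounds dissolved in DMSO, tested over a dilution series from 500 downward. MIC taken as ≥95% growth reduction (IC95) versus drug-free control. Benzylpenicillin comparator. Readings at 24 and 48 h.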

[2] = system: Mycobacterium tuberculosis; experiment: Antimycobacterial activity against Mycobacterium tuberculosis H37Rv My 331/88 after 21 days; type: functional; settings: H37Rv My 331/88, 504 h
How it was run: (§2)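 Micromethod MIC in Šula's semisynthetic medium at 37 °C. Compounds added in DMSO at 1000 down to 0.032 µmol/L. Isoniazid standard in sterile water at 0.5–250 µmol/L. Inocula: H37Rv 10^3, M. avium 10^5, M. kansasii 10^4. Read at 14 and 21 d, plus 7 d for M. kansasii.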

[3] = system: Mycobacterium kansasii; experiment: Antimycobacterial activity against Mycobacterium kansasii My 235/80 after 7 days; type: functional; settings: My 235/80, 168 h; how it was run: as §2
[4] = system: Mycobacterium avium; experiment: Antimycobacterial activity against isoniazid, rifampicin, ethambutol and ofloxacin-resistant Mycobacterium avium My 330/88 after 21 days; type: functional; settings: My 330/88, 504 h; how it was run: as §2
[5] = system: Candida albicans; experiment: Antifungal activity against Candida albicans ATCC 44859 after 48 hrs by broth microdilution method; type: functional; settings: ATCC 44859, 48 h
How it was run: (§3)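 Broth microdilution in RPMI 1640 with glutamine, fluconazole as reference. For yeasts, MIC is ≥80% growth reduction (IC80) versus control. For filamentous fungi, the value is expressed as IC50. Readings at 24 and 48 h.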

[6] = system: Escherichia coli; experiment: Antibacterial activity against Escherichia coli CCM 4517 at 500 micromol/L after 24 to 48 hrs by broth microdilution method; type: functional, organism-based; how it was run: as §1
[7] = system: Trichosporon asahii; experiment: Antifungal activity against Trichosporon asahii 1188 after 48 hrs by broth microdilution method; type: functional; settings: Trichosporon asahii, 1188, 48 h; how it was run: as §3
[8] = system: Candida tropicalis; experiment: Antifungal activity against Candida tropicalis 156 at 500 micromol/L after 24 to 48 hrs by broth microdilution method; type: functional, organism-based; how it was run: as §3
[9] = system: Staphylococcus epidermidis; experiment: Antibacterial activity against Staphylococcus epidermidis H 6966/08 after 24 hrs by broth microdilution method; type: functional; settings: H 6966/08, 24 h; how it was run: as §1
[10] = system: Staphylococcus aureus; experiment: Antibacterial activity against Staphylococcus aureus CCM 4516/08 after 48 hrs by broth microdilution method; type: functional; settings: CCM 4516/08, 48 h; how it was run: as §1
[11] = system: Lichtheimia corymbifera; experiment: Antifungal activity against Absidia corymbifera 272 after 48 hrs by broth microdilution method; type: functional; settings: Lichtheimia corymbifera, 272, 48 h; how it was run: as §3
[12] = system: HepG2; experiment: Cytotoxicity against human HepG2 cells after 24 hrs by CellTiter assay; type: cell-based; settings: HepG2, 24 h
How it was run: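 HepG2 cells (passage 27–33) in MEM with 10% FBS, L-glutamine and NEAA, seeded at 1×10^4 per well. Treated next day with compounds at 0.1–100 µM (or 0.1–25 µmol/L), triplicates, <1% DMSO, for 24 h at 37 °C, 5% CO2. MTS reagent added for 2 h, absorbance read at 490 nm. IC50 taken against untreated (100%) and 10% DMSO (0%) controls.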

[13] = system: Pichia kudriavzevii; experiment: Antifungal activity against Candida krusei E28 after 48 hrs by broth microdilution method; type: functional; settings: E28, 48 h; how it was run: as §3
[14] = system: Trichophyton mentagrophytes; experiment: Antifungal activity against Trichophyton mentagrophytes 445 after 120 hrs by broth microdilution method; type: functional; settings: Trichophyton mentagrophytes, 445, 120 h
How it was run: (§4)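 Filamentous dermatophyte tested by broth microdilution in RPMI 1640 with glutamine, fluconazole as reference. Value expressed as IC50 relative to growth control. Read at 72 and 120 h.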

[15] = system: Klebsiella pneumoniae; experiment: Antibacterial activity against Klebsiella pneumoniae D 11750/08 at 500 micromol/L after 24 to 48 hrs by broth microdilution method; type: functional, organism-based; how it was run: as §1
[16] = system: Mycobacterium avium; experiment: Antimycobacterial activity against isoniazid, rifampicin, ethambutol and ofloxacin-resistant Mycobacterium avium My 330/88 after 14 days; type: functional; settings: My 330/88, 336 h; how it was run: as §2
[17] = system: Nakaseomyces glabratus; experiment: Antifungal activity against Candida glabrata 20/I at 500 micromol/L after 24 to 48 hrs by broth microdilution method; type: functional, organism-based; how it was run: as §3
[18] = system: Lichtheimia corymbifera; experiment: Antifungal activity against Absidia corymbifera 272 after 24 hrs by broth microdilution method; type: functional; settings: Lichtheimia corymbifera, 272, 24 h; how it was run: as §3
[19] = system: Trichophyton mentagrophytes; experiment: Antifungal activity against Trichophyton mentagrophytes 445 after 72 hrs by broth microdilution method; type: functional; settings: Trichophyton mentagrophytes, 445, 72 h; how it was run: as §4
[20] = system: Enterococcus sp.; experiment: Antibacterial activity against Enterococcus sp. J 14365/08 at 500 micromol/L after 24 to 48 hrs by broth microdilution method; type: functional, organism-based; how it was run: as §1
[21] = system: Pseudomonas aeruginosa; experiment: Antibacterial activity against Pseudomonas aeruginosa CCM 1961 at 500 micromol/L after 24 to 48 hrs by broth microdilution method; type: functional, organism-based; how it was run: as §1
[22] = system: Candida albicans; experiment: Antifungal activity against Candida albicans ATCC 44859 after 24 hrs by broth microdilution method; type: functional; settings: ATCC 44859, 24 h; how it was run: as §3
[23] = system: Klebsiella pneumoniae; experiment: Antibacterial activity against ESBL-positive Klebsiella pneumoniae J 14368/08 at 500 micromol/L after 24 to 48 hrs by broth microdilution method; type: functional, organism-based; how it was run: as §1
[24] = system: Mycobacterium kansasii; experiment: Antimycobacterial activity against Mycobacterium kansasii 6509/96 after 7 days; type: functional; settings: 6509/96, 168 h; how it was run: as §2
[25] = system: Pichia kudriavzevii; experiment: Antifungal activity against Candida krusei E28 after 24 hrs by broth microdilution method; type: functional; settings: E28, 24 h; how it was run: as §3
[26] = system: Mycobacterium kansasii; experiment: Antimycobacterial activity against Mycobacterium kansasii 6509/96 after 21 days; type: functional; settings: 6509/96, 504 h; how it was run: as §2
[27] = system: Mycobacterium tuberculosis; experiment: Antimycobacterial activity against Mycobacterium tuberculosis H37Rv My 331/88 after 14 days; type: functional; settings: H37Rv My 331/88, 336 h; how it was run: as §2
[28] = system: Staphylococcus aureus; experiment: Antibacterial activity against methicillin-resistant Staphylococcus aureus H 5996/08 after 24 hrs by broth microdilution method; type: functional; settings: H 5996/08, 24 h; how it was run: as §1
[29] = system: Mycobacterium kansasii; experiment: Antimycobacterial activity against Mycobacterium kansasii 6509/96 after 14 days; type: functional; settings: 6509/96, 336 h; how it was run: as §2
[30] = system: Aspergillus fumigatus; experiment: Antifungal activity against Aspergillus fumigatus 231 after 24 hrs by broth microdilution method; type: functional; settings: Aspergillus fumigatus, 231, 24 h; how it was run: as §3
[31] = system: Mycobacterium kansasii; experiment: Antimycobacterial activity against Mycobacterium kansasii My 235/80 after 14 days; type: functional; settings: My 235/80, 336 h; how it was run: as §2
[32] = system: Aspergillus fumigatus; experiment: Antifungal activity against Aspergillus fumigatus 231 after 48 hrs by broth microdilution method; type: functional; settings: Aspergillus fumigatus, 231, 48 h; how it was run: as §3
[33] = system: Trichosporon asahii; experiment: Antifungal activity against Trichosporon asahii 1188 after 24 hrs by broth microdilution method; type: functional; settings: Trichosporon asahii, 1188, 24 h; how it was run: as §3
[34] = system: Mycobacterium kansasii; experiment: Antimycobacterial activity against Mycobacterium kansasii My 235/80 after 21 days; type: functional; settings: My 235/80, 504 h; how it was run: as §2
[35] = system: Staphylococcus aureus; experiment: Antibacterial activity against methicillin-resistant Staphylococcus aureus H 5996/08 after 48 hrs by broth microdilution method; type: functional; settings: H 5996/08, 48 h; how it was run: as §1
[36] = system: Staphylococcus aureus; experiment: Antibacterial activity against Staphylococcus aureus CCM 4516/08 after 24 hrs by broth microdilution method; type: functional; settings: CCM 4516/08, 24 h; how it was run: as §1

Row | SMILES | MIC95 [1] | MIC [2] | MIC [3] | MIC [4] | MIC80 [5] | Activity [6] | MIC80 [7] | Activity [8] | MIC95 [9] | MIC95 [10] | MIC50 [11] | IC50 [12] | MIC80 [13] | MIC50 [14] | Activity [15] | MIC [16] | Activity [17] | MIC50 [18] | MIC50 [19] | Activity [20] | other results
1 | CCOP(=O)(OCC)Oc1ccc(Br)cc1C(=O)Nc1ccc(F)cc1 | > 500 µM | 8 µM (≈ 3.57 µg/mL) | 8 µM (≈ 3.57 µg/mL) | 32 µM (≈ 14.3 µg/mL) | > 500 µM | inactive | > 500 µM | inactive | > 500 µM | > 500 µM | > 500 µM | 7.4 µM | > 500 µM | 500 µM (≈ 223 µg/mL) | inactive | 32 µM (≈ 14.3 µg/mL) | inactive | > 500 µM | 500 µM (≈ 223 µg/mL) | inactive | Activity [21]: inactive; MIC80 [22]: > 500 µM; Activity [23]: inactive; MIC [24]: 8 µM (≈ 3.57 µg/mL); MIC80 [25]: > 500 µM; MIC [26]: 16 µM (≈ 7.14 µg/mL); MIC [27]: 8 µM (≈ 3.57 µg/mL); MIC95 [28]: 500 µM (≈ 223 µg/mL); MIC [29]: 8 µM (≈ 3.57 µg/mL); MIC50 [30]: > 500 µM; MIC [31]: 16 µM (≈ 7.14 µg/mL); MIC50 [32]: > 500 µM; MIC80 [33]: > 500 µM; MIC [34]: 16 µM (≈ 7.14 µg/mL); MIC95 [35]: 500 µM (≈ 223 µg/mL); MIC95 [36]: > 500 µM
2 | CCOP(=O)(OCC)Oc1ccc(Cl)cc1C(=O)Nc1cccc(Br)c1 | 31.2 µM (≈ 14.5 µg/mL) | 4 µM (≈ 1.85 µg/mL) | 4 µM (≈ 1.85 µg/mL) | 16 µM (≈ 7.4 µg/mL) | > 500 µM | inactive | > 500 µM | inactive | 15.6 µM (≈ 7.23 µg/mL) | 31.2 µM (≈ 14.5 µg/mL) | > 500 µM | 1.81 µM | > 500 µM | 15.6 µM (≈ 7.23 µg/mL) | inactive | 16 µM (≈ 7.4 µg/mL) | inactive | > 500 µM | 15.6 µM (≈ 7.23 µg/mL) | inactive | Activity [21]: inactive; MIC80 [22]: > 500 µM; Activity [23]: inactive; MIC [24]: 8 µM (≈ 3.7 µg/mL); MIC80 [25]: > 500 µM; MIC [26]: 8 µM (≈ 3.7 µg/mL); MIC [27]: 4 µM (≈ 1.85 µg/mL); MIC95 [28]: 31.2 µM (≈ 14.5 µg/mL); MIC [29]: 8 µM (≈ 3.7 µg/mL); MIC50 [30]: > 500 µM; MIC [31]: 8 µM (≈ 3.7 µg/mL); MIC50 [32]: > 500 µM; MIC80 [33]: > 500 µM; MIC [34]: 8 µM (≈ 3.7 µg/mL); MIC95 [35]: 62.5 µM (≈ 28.9 µg/mL); MIC95 [36]: 15.6 µM (≈ 7.23 µg/mL)
3 | CCOP(=O)(OCC)Oc1ccc(Br)cc1C(=O)Nc1cccc(F)c1 | 250 µM (≈ 112 µg/mL) | 8 µM (≈ 3.57 µg/mL) | 8 µM (≈ 3.57 µg/mL) | 32 µM (≈ 14.3 µg/mL) | > 500 µM | inactive | > 500 µM | inactive | 250 µM (≈ 112 µg/mL) | 250 µM (≈ 112 µg/mL) | > 500 µM | 5.54 µM | > 500 µM | 62.5 µM (≈ 27.9 µg/mL) | inactive | 32 µM (≈ 14.3 µg/mL) | inactive | > 500 µM | 62.5 µM (≈ 27.9 µg/mL) | inactive | Activity [21]: inactive; MIC80 [22]: > 500 µM; Activity [23]: inactive; MIC [24]: 8 µM (≈ 3.57 µg/mL); MIC80 [25]: > 500 µM; MIC [26]: 16 µM (≈ 7.14 µg/mL); MIC [27]: 8 µM (≈ 3.57 µg/mL); MIC95 [28]: 250 µM (≈ 112 µg/mL); MIC [29]: 16 µM (≈ 7.14 µg/mL); MIC50 [30]: > 500 µM; MIC [31]: 16 µM (≈ 7.14 µg/mL); MIC50 [32]: > 500 µM; MIC80 [33]: > 500 µM; MIC [34]: 16 µM (≈ 7.14 µg/mL); MIC95 [35]: 250 µM (≈ 112 µg/mL); MIC95 [36]: 125 µM (≈ 55.8 µg/mL)
